Assay results: ChEMBL document CHEMBL3875203, “Small molecule mimics of DFTamP1, a database designed anti-Staphylococcal peptide” (Bioorg Med Chem, 2017)
Active and inactive are the calls of the source. The calls are words filed in the database; no cut-off is given here.

Legend:
[1] = Retention time of the compound by HPLC method; type: physicochemical
Pseudomonas aeruginosa [2] = experiment: Antibacterial activity against Pseudomonas aeruginosa PAO1 after 20 hrs by microdilution method; type: functional; settings: PAO1, 20 h
Method in brief: (§1)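 Incubated ~20 h at 37°C, then read at 630 nm. MIC is the lowest concentration with no detectable growth. Daptomycin assays had 2 mM Ca²⁺ added to the medium. Repeated several times by different investigators.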

[3] = Therapeutic index, ratio of HC50 for human RBC to MIC for methicillin-resistant Staphylococcus aureus USA300; settings: human red blood cells, read-out: TI
Method in brief: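 Supernatant hemoglobin read at 545 nm; 1% Triton X-100 = 100% lysis, untreated = 0%. HL50 divided by USA300 MIC gives the selectivity index.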

[4] = Hemolytic activity against human RBC after 1 hr; type: ADME, cell-based, Erythrocyte; settings: human red blood cells
Method in brief: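 Human red blood cells were washed three times in normal saline (800 g, 10 min) and made up as a 2% suspension. After centrifugation, supernatant absorbance was read at 545 nm. Lysis was set at 100% for 1% Triton X-100 and 0% for untreated cells; HL50 is the 50% hemolytic concentration.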

Klebsiella pneumoniae = experiment: Antibacterial activity against Klebsiella pneumoniae ATCC 13883 after 20 hrs by microdilution method; type: functional; settings: ATCC 13883, 20 h; method in brief: as §1
Staphylococcus aureus [5] = experiment: Antibacterial activity against methicillin-resistant Staphylococcus aureus USA300 after 20 hrs by microdilution method; type: functional; settings: USA300, 20 h
Method in brief: (§2)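 MIC = lowest concentration with no detectable growth. pH series run at pH 6.8, 7.4 and 8.0. Daptomycin wells carried 2 mM Ca²⁺. Repeated by different investigators on different dates.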

Escherichia coli [6] = experiment: Antibacterial activity against Escherichia coli ATCC 25922 after 20 hrs by microdilution method; type: functional; settings: ATCC 25922, 20 h; method in brief: as §1
Staphylococcus aureus [7] = experiment: Ratio of MIC for methicillin-resistant Staphylococcus aureus USA300 in presence of 100 mM NaCl to MIC for methicillin-resistant Staphylococcus aureus USA300 in absence of 100 mM NaCl; type: functional
Method in brief: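 Broth microdilution MIC against S. aureus USA300 in TSB with and without 100 mM NaCl. Inoculum 10⁶ CFU/mL exponential-phase cells, ~20 h at 37°C, OD630 read-out, no-growth endpoint. Ratio of MIC with salt to MIC without salt.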

Staphylococcus aureus [8] = experiment: Antibacterial activity against Staphylococcus aureus Newman after 20 hrs by microdilution method; type: functional; method in brief: as §1
Staphylococcus aureus [9] = experiment: Antibacterial activity against Staphylococcus aureus UAMS-1 after 20 hrs by microdilution method; type: functional; settings: UAMS-1, 20 h; method in brief: as §1
Staphylococcus aureus [10] = experiment: Antibacterial activity against Staphylococcus aureus Mu50 after 20 hrs by microdilution method; type: functional; settings: Mu50, 20 h; method in brief: as §1
Staphylococcus aureus [11] = experiment: Antibacterial activity against Staphylococcus aureus USA400 after 20 hrs by microdilution method; type: functional; settings: USA400, 20 h; method in brief: as §1
Staphylococcus aureus [12] = experiment: Induction of membrane damage in methicillin-resistant Staphylococcus aureus USA300 measured for 90 mins by propidium iodide staining based fluorescence spectroscopic analysis; type: functional
Staphylococcus aureus [13] = experiment: Antibacterial activity against Staphylococcus aureus USA200 after 20 hrs by microdilution method; type: functional; settings: USA200, 20 h; method in brief: as §1
Pseudomonas aeruginosa [14] = experiment: Antibacterial activity against Pseudomonas aeruginosa PAO1 after overnight incubation by broth microdilution method; type: functional
Staphylococcus aureus [15] = experiment: Antibacterial activity against methicillin-resistant Staphylococcus aureus USA300 LAC after overnight incubation by broth microdilution method; type: functional; method in brief: as §2
Escherichia coli [16] = experiment: Antibacterial activity against Escherichia coli K-12 after overnight incubation by broth microdilution method; type: functional

Compound | Retention_time [1] [min] | MIC (Pseudomonas aeruginosa [2]) [µM] | selectivity ratio [3] | HC50 at 1 h [4] [µM] | MIC (Klebsiella pneumoniae) [µM] | MIC (Staphylococcus aureus [5]) [µM] | MIC (Escherichia coli [6]) [µM] | Ratio (Staphylococcus aureus [7]) | MIC (Staphylococcus aureus [8]) [µM] | MIC (Staphylococcus aureus [9]) [µM] | MIC (Staphylococcus aureus [10]) [µM] | MIC (Staphylococcus aureus [11]) [µM] | Activity (Staphylococcus aureus [12]) | MIC (Staphylococcus aureus [13]) [µM] | MIC (Pseudomonas aeruginosa [14]) [µM] | MIC (Staphylococcus aureus [15]) [µM] | MIC (Escherichia coli [16]) [µM]
CC(C)(c1c[nH]c2cc(C3=NCCN3)ccc12)c1c[nH]c2cc(C3=NCCN3)ccc12.CS(=O)(=O)O.CS(=O)(=O)O | 10.005 | > 50 | 33 | > 830 | > 50 | 25 | > 50 | – | – | – | – | – | – | – | – | – | –
CS(=O)(=O)O.CS(=O)(=O)O.c1cc2c(C(c3c[nH]c4cc(C5=NCCN5)ccc34)C3CCCCC3)c[nH]c2cc1C1=NCCN1 | 11.832 | > 50 | 7 to 14 | 20 to 40 | > 50 | 3.1 | > 50 | – | – | – | – | – | – | – | – | – | –
CS(=O)(=O)O.CS(=O)(=O)O.c1ccc(C(c2c[nH]c3cc(C4=NCCN4)ccc23)c2c[nH]c3cc(C4=NCCN4)ccc23)cc1 | 10.643 | > 50 | 24 | 600 | > 50 | 25 | > 50 | – | – | – | – | – | – | – | – | – | –
CS(=O)(=O)O.CS(=O)(=O)O.Clc1ccc(C(c2c[nH]c3cc(C4=NCCN4)ccc23)c2c[nH]c3cc(C4=NCCN4)ccc23)cc1 | 11.491 | 25 | 24 to 48 | 150 | > 50 | 3.1 to 6.2 | > 50 | <=2 | 6.2 | 12.5 | 6.2 | 6.2 | Active | 6.2 | – | – | –
CCC(CC)(c1c[nH]c2cc(C3=NCCN3)ccc12)c1c[nH]c2cc(C3=NCCN3)ccc12.CS(=O)(=O)O.CS(=O)(=O)O | 11.015 | > 50 | 48 | 300 | > 50 | 6.2 | > 50 | <=2 | – | – | – | – | – | – | – | – | –
CS(=O)(=O)O.CS(=O)(=O)O.Cn1cc(C2(c3cn(C)c4cc(C5=NCCN5)ccc34)CCCCC2)c2ccc(C3=NCCN3)cc21 | – | – | – | – | – | 12.5 to 25 | – | <=2 | 12.5 | ≥ 25 | 25 | 12.5 | – | 25 | – | – | –
H-GLLSLLSLLGKLL-NH2 | – | – | – | – | – | – | – | – | – | – | – | – | – | – | > 120 | 3.1 | > 120
CS(=O)(=O)O.CS(=O)(=O)O.Clc1ccc(C(c2c[nH]c3cc(C4=NCCN4)ccc23)c2c[nH]c3cc(C4=NCCN4)ccc23)c(Cl)c1 | 11.924 | 25 to 50 | 12 | 40 | > 50 | 3.1 to 6.2 | 12.5 | – | – | – | – | – | – | – | – | – | –
